Source: ChEMBL document CHEMBL4382197, “Discovery of QCA570 as an Exceptionally Potent and Efficacious Proteolysis Targeting Chimera (PROTAC) Degrader of the Bromodomain and Extra-Terminal (BET) Proteins Capable of Inducing Complete and Durable Tumor Regression” (J Med Chem, 2018)
Activity calls are given as the source filed them. The rule behind the calls is not given here.

Key:
RS4-11 [1] = experiment: Growth inhibition of human RS4:11 cells after 96 hrs by CCK8 assay; assay type: functional, cell-based; conditions: RS4-11, 96 h
[2] = target: T1, Protein cereblon/Bromodomain-containing protein 3/Cullin-4A (Homo sapiens) (UniProt Q15059+Q96SW2+Q13619); experiment: Protac activity at cereblon/cullin 4A/BRD3 in human RS4:11 cells in assessed as BRD3 degradation at 0.1 nM after 3 hrs by Western blot analysis; assay type: cell-based
RS4-11 [3] = experiment: Induction of apoptosis in human RS4:11 cells assessed as PARP cleavage at 0.1 to 10 nM after 24 hrs by Western blot analysis; assay type: functional, cell-based
In short: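 Cells (1.5–2×10^6/well) were treated for 24 h, washed in cold PBS and lysed in RIPA with protease inhibitors. 20 µg lysate was run on 4–20% or 4–12% gels and transferred to PVDF. Blots were probed for cleaved PARP and cleaved caspase 3, with GAPDH as loading control. Detection by ECL.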

[4] = target: T2, Protein cereblon/Bromodomain-containing protein 2/Cullin-4A (Homo sapiens) (UniProt P25440+Q96SW2+Q13619); experiment: Protac activity at cereblon/cullin 4A/BRD2 in human RS4:11 cells assessed as BRD2 degradation at 0.1 nM after 3 hrs by Western blot analysis; assay type: cell-based
MOLM-13 = experiment: Growth inhibition of human MOLM13 cells after 96 hrs by CCK8 assay; assay type: functional, cell-based; conditions: MOLM-13, 96 h
[5] = target: T3, Protein cereblon/Bromodomain-containing protein 4/Cullin-4A (Homo sapiens) (UniProt O60885+Q96SW2+Q13619); experiment: Protac activity at cereblon/cullin 4A/BRD4 in human RS4:11 cells assessed as BRD4 degradation at 0.1 nM after 3 hrs by Western blot analysis; assay type: cell-based
MV4-11 = experiment: Growth inhibition of human MV4-11 cells after 96 hrs by CCK8 assay; assay type: functional, cell-based; conditions: MV4-11, 96 h
[6] = target: Protein cereblon/Bromodomain-containing protein 4/Bromodomain-containing protein 3/Bromodomain-containing protein 2 (Homo sapiens) (UniProt P25440+O60885+Q15059+Q96SW2); experiment: Protac activity at cereblon/cullin 4A/BET in human RS4:11 cells assessed as reduction in c-myc protein levels at 0.1 nM after 3 hrs by Western blot analysis; assay type: cell-based
[7] = target: T1, Protein cereblon/Bromodomain-containing protein 3/Cullin-4A (Homo sapiens); experiment: Protac activity at cereblon/cullin 4A/BRD3 in human MV4-11 cells assessed as BRD3 degradation at 1 to 10 uM after 3 to 24 hrs by Western blot analysis; assay type: cell-based
In short: (§1)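 Cells are used within two months of thawing. […] 1.5–2×10^6 cells/well are treated for 3 h or 24 h, then lysed in RIPA with protease inhibitors. 20 µg lysate is blotted to PVDF and probed with rabbit polyclonal anti-BRD2 or anti-BRD3. GAPDH is the loading control, detected by ECL.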

[8] = target: T1, Protein cereblon/Bromodomain-containing protein 3/Cullin-4A (Homo sapiens); experiment: Protac activity at cereblon/cullin 4A/BRD3 in human RS4:11 cells assessed as BRD3 degradation at 1 to 10 uM after 3 to 24 hrs by Western blot analysis; assay type: cell-based; in short: as §1
RS4-11 [9] = experiment: Induction of apoptosis in human RS4:11 cells assessed as PARP cleavage at 10 uM after 24 hrs by Western blot analysis; assay type: functional, cell-based
[10] = target: Bromodomain-containing protein 4 (Homo sapiens, UniProt O60885)
[11] = target: T3, Protein cereblon/Bromodomain-containing protein 4/Cullin-4A (Homo sapiens); experiment: Protac activity at cereblon/cullin 4A/BRD4 in human RS4:11 cells assessed as BRD4 degradation by Western blot analysis; assay type: cell-based
[12] = target: T1, Protein cereblon/Bromodomain-containing protein 3/Cullin-4A (Homo sapiens); experiment: Protac activity at cereblon/cullin 4A/BRD3 in human RS4:11 cells in assessed as BRD3 degradation by Western blot analysis; assay type: cell-based
[13] = target: T2, Protein cereblon/Bromodomain-containing protein 2/Cullin-4A (Homo sapiens); experiment: Protac activity at cereblon/cullin 4A/BRD2 in human RS4:11 cells assessed as BRD2 degradation by Western blot analysis; assay type: cell-based
[14] = target: T2, Protein cereblon/Bromodomain-containing protein 2/Cullin-4A (Homo sapiens); experiment: Protac activity at cereblon/cullin 4A/BRD2 in human RS4:11 cells assessed as induction of BRD2 degradation at 0.1 to 1 uM after 3 to 24 hrs by Western blot analysis; assay type: cell-based
[15] = target: T3, Protein cereblon/Bromodomain-containing protein 4/Cullin-4A (Homo sapiens); experiment: Protac activity at cereblon/cullin 4A/BRD4 in human RS4:11 cells assessed as BRD4 degradation at 0.1 to 1 uM after 3 to 24 hrs by Western blot analysis; assay type: cell-based
[16] = target: T1, Protein cereblon/Bromodomain-containing protein 3/Cullin-4A (Homo sapiens); experiment: Protac activity at cereblon/cullin 4A/BRD3 in human RS4:11 cells in assessed as BRD3 degradation at 0.1 to 1 uM after 3 to 24 hrs by Western blot analysis; assay type: cell-based

T1 sequence (Q13619 whole entry, looked up): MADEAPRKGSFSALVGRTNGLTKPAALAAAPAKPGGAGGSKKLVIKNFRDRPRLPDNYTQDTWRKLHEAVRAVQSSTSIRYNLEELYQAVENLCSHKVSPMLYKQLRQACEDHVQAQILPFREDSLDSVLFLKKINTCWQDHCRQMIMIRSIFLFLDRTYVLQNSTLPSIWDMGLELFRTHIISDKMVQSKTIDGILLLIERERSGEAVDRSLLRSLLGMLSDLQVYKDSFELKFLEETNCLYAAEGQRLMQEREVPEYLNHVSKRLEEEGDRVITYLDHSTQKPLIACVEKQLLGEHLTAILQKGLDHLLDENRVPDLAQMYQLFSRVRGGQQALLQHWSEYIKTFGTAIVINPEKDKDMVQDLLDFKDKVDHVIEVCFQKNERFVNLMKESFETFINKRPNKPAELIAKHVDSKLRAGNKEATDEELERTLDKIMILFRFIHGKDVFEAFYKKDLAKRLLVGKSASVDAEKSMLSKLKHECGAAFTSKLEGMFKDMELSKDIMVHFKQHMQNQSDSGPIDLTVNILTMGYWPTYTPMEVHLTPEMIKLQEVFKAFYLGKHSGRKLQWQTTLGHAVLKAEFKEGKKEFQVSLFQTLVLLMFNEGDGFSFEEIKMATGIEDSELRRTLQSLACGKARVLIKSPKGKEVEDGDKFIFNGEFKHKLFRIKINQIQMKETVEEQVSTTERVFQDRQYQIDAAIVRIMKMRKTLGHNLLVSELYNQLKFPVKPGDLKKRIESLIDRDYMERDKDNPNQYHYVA
T1 sequence (Q15059 whole entry, looked up): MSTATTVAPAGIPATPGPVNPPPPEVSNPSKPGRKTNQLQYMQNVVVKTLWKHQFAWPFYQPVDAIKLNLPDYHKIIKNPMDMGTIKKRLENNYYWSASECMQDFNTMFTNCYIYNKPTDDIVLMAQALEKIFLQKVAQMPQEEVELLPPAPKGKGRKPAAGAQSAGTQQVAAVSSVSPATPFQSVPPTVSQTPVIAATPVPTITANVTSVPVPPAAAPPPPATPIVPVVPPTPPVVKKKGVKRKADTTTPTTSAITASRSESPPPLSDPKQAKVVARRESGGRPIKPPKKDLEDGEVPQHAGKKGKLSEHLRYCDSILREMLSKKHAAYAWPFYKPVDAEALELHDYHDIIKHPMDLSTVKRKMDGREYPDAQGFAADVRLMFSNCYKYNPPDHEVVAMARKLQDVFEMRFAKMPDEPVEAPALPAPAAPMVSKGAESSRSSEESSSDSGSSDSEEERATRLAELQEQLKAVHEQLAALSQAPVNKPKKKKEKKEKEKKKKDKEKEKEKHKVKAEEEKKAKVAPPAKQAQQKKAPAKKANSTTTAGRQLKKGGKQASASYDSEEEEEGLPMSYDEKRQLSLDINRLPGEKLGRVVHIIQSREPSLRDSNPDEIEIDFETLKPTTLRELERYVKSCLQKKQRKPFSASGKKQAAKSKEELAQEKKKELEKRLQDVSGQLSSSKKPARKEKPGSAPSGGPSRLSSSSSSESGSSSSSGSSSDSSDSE
T1 sequence (Q96SW2 whole entry, looked up): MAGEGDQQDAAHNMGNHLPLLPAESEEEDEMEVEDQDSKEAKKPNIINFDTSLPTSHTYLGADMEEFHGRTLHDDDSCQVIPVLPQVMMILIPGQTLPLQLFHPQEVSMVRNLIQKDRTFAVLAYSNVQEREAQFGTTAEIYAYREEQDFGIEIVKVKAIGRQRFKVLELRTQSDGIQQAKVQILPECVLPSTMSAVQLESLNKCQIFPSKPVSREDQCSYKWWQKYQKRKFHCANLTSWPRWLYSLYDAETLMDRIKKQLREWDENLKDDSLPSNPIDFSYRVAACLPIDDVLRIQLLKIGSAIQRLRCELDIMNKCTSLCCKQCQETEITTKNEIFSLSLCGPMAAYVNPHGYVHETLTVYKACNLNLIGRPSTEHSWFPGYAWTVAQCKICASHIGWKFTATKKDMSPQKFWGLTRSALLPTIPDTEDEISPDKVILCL
T2 sequence (P25440 whole entry, looked up): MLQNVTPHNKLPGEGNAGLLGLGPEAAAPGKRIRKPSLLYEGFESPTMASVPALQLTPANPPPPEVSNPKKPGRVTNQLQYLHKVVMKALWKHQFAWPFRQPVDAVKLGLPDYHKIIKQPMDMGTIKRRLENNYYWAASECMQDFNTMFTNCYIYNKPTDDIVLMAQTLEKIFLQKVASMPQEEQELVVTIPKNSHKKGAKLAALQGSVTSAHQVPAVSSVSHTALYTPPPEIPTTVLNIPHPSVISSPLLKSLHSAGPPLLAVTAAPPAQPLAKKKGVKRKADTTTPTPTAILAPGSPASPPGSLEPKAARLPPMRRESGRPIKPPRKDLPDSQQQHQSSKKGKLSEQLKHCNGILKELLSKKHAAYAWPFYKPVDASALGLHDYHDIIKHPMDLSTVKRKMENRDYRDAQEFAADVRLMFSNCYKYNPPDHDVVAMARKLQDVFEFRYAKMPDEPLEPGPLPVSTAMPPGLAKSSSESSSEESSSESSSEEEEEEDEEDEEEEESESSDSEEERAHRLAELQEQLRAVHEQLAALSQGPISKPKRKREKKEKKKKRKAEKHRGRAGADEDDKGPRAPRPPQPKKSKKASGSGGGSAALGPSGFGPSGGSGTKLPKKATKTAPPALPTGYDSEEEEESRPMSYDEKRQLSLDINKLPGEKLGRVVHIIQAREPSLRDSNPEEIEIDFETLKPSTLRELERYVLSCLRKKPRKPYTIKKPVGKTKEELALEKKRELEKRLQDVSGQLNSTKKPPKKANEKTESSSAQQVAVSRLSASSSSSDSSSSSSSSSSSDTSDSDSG
T2 sequence (Q13619 whole entry, looked up): as the sequence (Q13619 whole entry, looked up) above
T2 sequence (Q96SW2 whole entry, looked up): as the sequence (Q96SW2 whole entry, looked up) above
Sequence of Protein cereblon/Bromodomain-containing protein 4/Bromodomain-containing protein 3/Bromodomain-containing protein 2 (Homo sapiens) (P25440 whole entry, looked up, other chains not shown): as the sequence (P25440 whole entry, looked up) above
Sequence of Protein cereblon/Bromodomain-containing protein 4/Bromodomain-containing protein 3/Bromodomain-containing protein 2 (Homo sapiens) (Q15059 whole entry, looked up, other chains not shown): as the sequence (Q15059 whole entry, looked up) above
Sequence of Protein cereblon/Bromodomain-containing protein 4/Bromodomain-containing protein 3/Bromodomain-containing protein 2 (Homo sapiens) (Q96SW2 whole entry, looked up, other chains not shown): as the sequence (Q96SW2 whole entry, looked up) above

IC50 (RS4-11 [1]) | IC50 (MOLM-13) | IC50 (MV4-11) | SMILES | further results
0.02 nM | 0.19 nM | 0.0654 nM | Cc1nnc2n1Cc1sc(C#Cc3cnn(CCCCNc4cccc5c4C(=O)N(C4CCC(=O)NC4=O)C5=O)c3)c(Cc3ccccc3)c1OC2 (centres undefined) | Activity [2]: Active; Activity (RS4-11 [3]): Active; Activity [4]: Active; Activity [5]: Active; Activity [6]: Active
0.0012 nM | 0.18 nM | – | Cc1nnc2n1Cc1sc(C#Cc3cnn(CCCCNc4cccc5c4CN(C4CCC(=O)NC4=O)C5=O)c3)c(Cc3ccccc3)c1OC2 (centres undefined) | –
0.025 nM | 0.51 nM | 0.035 nM | Cc1nnc2n1Cc1sc(C#Cc3cnn(CCCNc4cccc5c4CN(C4CCC(=O)NC4=O)C5=O)c3)c(Cc3ccccc3)c1OC2 (centres undefined) | –
– | – | – | Cc1nnc2n1-c1sc(C#Cc3cnn(C)c3)c(Cc3ccccc3)c1COC2 | Activity [7]: inactive; Activity [8]: Active; Activity (RS4-11 [9]): Active
0.038 nM | 0.56 nM | 0.138 nM | Cc1nnc2n1Cc1sc(C#Cc3cnn(CCCNc4cccc5c4C(=O)N(C4CCC(=O)NC4=O)C5=O)c3)c(Cc3ccccc3)c1OC2 (centres undefined) | Activity [2]: Active; Activity (RS4-11 [3]): Active; Activity [4]: Active; Activity [5]: Active
– | – | – | Cc1nnc2n1-c1scc(Cc3ccccc3)c1COC2 | IC50 [10]: 2300 nM; Ki [10]: 820 nM
20.8 nM | 311 nM | 19.7 nM | Cc1nnc2n1Cc1sc(C#Cc3cnn(COc4cccc5c4C(=O)N(C4CCC(=O)NC4=O)C5=O)c3)c(Cc3ccccc3)c1OC2 (centres undefined) | Activity [11]: Dose-dependent effect; Activity [12]: Dose-dependent effect; Activity [13]: Dose-dependent effect
0.081 nM | 0.53 nM | 0.14 nM | Cc1nnc2n1Cc1sc(C#Cc3cnn(CCCCCc4cccc5c4CN(C4CCC(=O)NC4=O)C5=O)c3)c(Cc3ccccc3)c1OC2 (centres undefined) | –
– | – | – | Cc1sc2c(c1C)COCc1nnc(C)n1-2 | IC50 [10]: 4400 nM; Ki [10]: 1500 nM
0.02 nM | 0.19 nM | 0.092 nM | Cc1nnc2n1Cc1sc(C#Cc3cnn(CCCCCNc4cccc5c4C(=O)N(C4CCC(=O)NC4=O)C5=O)c3)c(Cc3ccccc3)c1OC2 (centres undefined) | Activity [2]: Active; Activity (RS4-11 [3]): Active; Activity [4]: Active; Activity [5]: Active; Activity [6]: Active
> 1000 nM | > 1000 nM | > 1000 nM | Cc1nnc2n1Cc1sc(C#Cc3cnn(-c4cccc5c4C(=O)N(C4CCC(=O)NC4=O)C5=O)c3)c(Cc3ccccc3)c1OC2 (centres undefined) | Activity [14]: inactive; Activity [15]: inactive; Activity [16]: inactive
0.379 nM | 2.23 nM | 0.47 nM | Cc1nnc2n1Cc1sc(C#Cc3cnn(CCNc4cccc5c4C(=O)N(C4CCC(=O)NC4=O)C5=O)c3)c(Cc3ccccc3)c1OC2 (centres undefined) | Activity (RS4-11 [3]): Active
0.39 nM | 1.6 nM | 0.72 nM | Cc1nnc2n1Cc1sc(C#Cc3cnn(CCCC#Cc4cccc5c4C(=O)N(C4CCC(=O)NC4=O)C5=O)c3)c(Cc3ccccc3)c1OC2 (centres undefined) | –
– | – | – | Cc1nnc2n1-c1sc(C3CCOCC3)c(Cc3ccccc3)c1COC2 | IC50 [10]: 8100 nM; Ki [10]: 2800 nM
– | – | – | Cc1nnc2n1-c1sc(C#N)c(Cc3ccccc3)c1COC2 | IC50 [10]: 720 nM; Ki [10]: 250 nM
43.7 nM | 183 nM | 25.8 nM | Cc1nnc2n1Cc1sc(C#Cc3cnn(CCCC#Cc4cccc5c4CN(C4CCC(=O)N(C)C4=O)C5=O)c3)c(Cc3ccccc3)c1OC2 (centres undefined) | –
